Assay results collected from several papers.
Compare with care: the assays were run in different laboratories.
Target: cGMP-dependent protein kinase 2 (PRKG2, Homo sapiens, UniProt Q13237)
Residues used in one study (Q13237 1-762): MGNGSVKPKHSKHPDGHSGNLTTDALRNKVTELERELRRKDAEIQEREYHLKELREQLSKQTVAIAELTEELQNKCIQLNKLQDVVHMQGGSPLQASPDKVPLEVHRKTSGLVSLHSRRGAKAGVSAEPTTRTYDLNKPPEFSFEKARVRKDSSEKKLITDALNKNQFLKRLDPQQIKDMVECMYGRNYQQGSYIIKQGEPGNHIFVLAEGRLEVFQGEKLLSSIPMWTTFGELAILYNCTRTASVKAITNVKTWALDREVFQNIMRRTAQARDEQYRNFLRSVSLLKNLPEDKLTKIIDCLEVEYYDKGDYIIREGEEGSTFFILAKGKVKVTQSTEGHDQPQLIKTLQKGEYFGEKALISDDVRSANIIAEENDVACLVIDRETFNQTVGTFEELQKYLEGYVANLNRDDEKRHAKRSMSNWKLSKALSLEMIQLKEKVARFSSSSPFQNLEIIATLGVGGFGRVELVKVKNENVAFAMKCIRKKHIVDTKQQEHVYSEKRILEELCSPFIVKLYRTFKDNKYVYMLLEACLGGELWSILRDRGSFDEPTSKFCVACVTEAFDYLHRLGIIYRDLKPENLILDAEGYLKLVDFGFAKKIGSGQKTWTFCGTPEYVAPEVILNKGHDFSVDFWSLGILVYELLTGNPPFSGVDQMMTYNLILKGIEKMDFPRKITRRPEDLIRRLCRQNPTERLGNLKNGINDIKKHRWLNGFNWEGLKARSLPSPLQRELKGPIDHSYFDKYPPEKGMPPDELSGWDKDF

Compound | read-out | action | method | concentration | endpoint | result
Cc1ccc(C(=O)NCc2ccsc2)cc1C#Cc1cn(C(C)C)c2ncnc(N)c12 | enzyme activity | inhibitor | – | 1 µM | activity vs control | 112%
CSc1cccnc1N1CCN(Cc2nc3ccccc3[nH]2)CC1 | cell-free assay | – | competition with immobilised ligand | 1 µM | remaining binding | 94%
CN(C)C1CCN(CC#Cc2nn(C3CCCC3)c3nc(NCc4ccccc4)ncc23)C1 (stereo not shown) | enzyme activity | inhibitor | FRET | 10 µM | inhibition | 5%
N#CC1(c2ccccn2)CCN(Cc2cc(C(=O)N3CCCC3)c(=O)n3ccccc23)CC1 | cell-free assay | – | competition with immobilised ligand | 1 µM | remaining binding | 100%
O=C1Nc2ccc(Cl)cc2C1=Cc1cc(Cl)c(O)c(Cl)c1 | cell-free assay | – | – | 0.5 µM | remaining signal | 97%
CC(C)(C)c1nc2c(s1)c1nc(N)ncc1c1ccc(NS(=O)(=O)c3c(F)cccc3F)c(F)c12 | enzyme activity | inhibitor | radiometric | 1 µM | remaining activity | 102%
Cn1cnc(Br)c1C1=CN(c2ncnc3[nH]cnc23)CCS1 | enzyme activity | inhibitor | radiometric | 2 µM | inhibition | 91.7%
CCCS(=O)(=O)Nc1ccc(F)c(C(=O)c2c[nH]c3ncc(-c4ccc(Cl)cc4)cc23)c1F | enzyme activity | inhibitor | – | 1 µM | inhibition | < 10%
CN(C)c1ncnc(-c2ccc3nc(Nc4cc(CN5CCN(C(=O)CC(F)(F)F)CC5)ccn4)[nH]c3c2)c1Cl | cell-free assay | – | competition with immobilised ligand | 1 µM | remaining binding | 40%
COc1cc2ncnc(Nc3ccc(Oc4ccccc4)cc3C)c2cc1OC | enzyme activity | inhibitor | – | 1 µM | inhibition | 3%
CC1=C(C#N)[C@@H](c2ccc3[nH]nc(C)c3c2)C(C#N)=C(c2ccc(Cl)cc2)N1 | cell-free assay | – | competition with immobilised ligand | 1 µM | remaining binding | 100%
Cn1cncc1C1=CN(c2ncnc3[nH]cnc23)CCS1 | enzyme activity | inhibitor | radiometric | 2 µM | inhibition | 99.4%
Cc1cc(-n2nc(Cc3cc(F)cc(C(F)(F)F)c3)nc2C)ccc1C(N)=O | cell-free assay | – | competition with immobilised ligand | 1 µM | remaining binding | 86%
O=C(Nc1cnn(-c2csc(C(=O)NC3COC3)c2)c1)Nc1ccccc1Cl | enzyme activity | inhibitor | – | 5 µM | remaining activity | 101%
N#CCCc1ccc2c(c1)-c1[nH]c3ccc([N+](=O)[O-])cc3c1CC(=O)N2 | cell-free assay | – | – | 0.5 µM | remaining signal | 93.9%
C[C@H]1CCN(c2nccc(-c3cnn4ncccc34)n2)C1 | binding | – | – | 1 µM | remaining binding | 80%
O=C(Nc1cccnn1)N1CCC(=Cc2cccc(Oc3ccc(C(F)(F)F)cn3)c2)CC1 | cell-free assay | – | competition with immobilised ligand | 1 µM | remaining binding | 100%
C#Cc1cccc(Nc2ncnc3cc(OCCOC)c(OCCOC)cc23)c1 | cell-free assay | – | – | 0.5 µM | remaining signal | 107%
CC(C)(O)[C@H]1CC[C@H](Nc2ccc3ncc(-c4cccc(C(F)(F)F)c4)n3n2)CC1 | enzyme activity | inhibitor | – | 1 µM | remaining activity | 93.7%
